Experimental data: ChEMBL document CHEMBL3608272, “Design, synthesis and anticancer properties of novel oxa/azaspiro[4,5]trienones as potent apoptosis inducers through mitochondrial disruption” (2015)
Calls of active or inactive are those of the source. The rule behind the calls is not given here.

Legend:
[1] = tested on: HepG2; experiment: Anti-proliferative activity against human HepG2 cells incubated for 48 hrs by SRB assay; format: functional; settings: HepG2, 48 h
How it was run: (§1)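 SRB assay. Cells in DMEM with 10% FBS were seeded and grown 24 h at 37 °C in CO2. Compounds were diluted from a 10 mM DMSO stock to 1, 5 and 10 µM, with DMSO at most 0.1%, and exposed 48 h. Cells were fixed with 10% TCA for 60 min at 4 °C and stained 20 min at room temperature with 0.4% SRB in 1% acetic acid. Dye was eluted with 10 mM trizma base and absorbance read at 540 nm. Run in triplicate; GI50 given as mean ± SD of three determinations.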

[2] = tested on: DU-145; experiment: Anti-proliferative activity against human DU145 cells incubated for 48 hrs by SRB assay; format: functional; settings: DU-145, 48 h; how it was run: as §1
[3] = tested on: MCF7; experiment: Anti-proliferative activity against human MCF7 cells incubated for 48 hrs by SRB assay; format: functional; settings: MCF7, 48 h; how it was run: as §1
[4] = tested on: A549; experiment: Anti-proliferative activity against human A549 cells incubated for 48 hrs by SRB assay; format: functional; settings: A549, 48 h
[5] = tested on: MCF7; experiment: Induction of ROS generation in human MCF7 cells at 1 uM incubated for 48 hrs by DCFDA dye based flow cytometry (reference value: 1.2%); format: functional
[6] = tested on: MCF7; experiment: Induction of apoptosis in human MCF7 cells assessed as necrotic cells levels at 1 uM incubated for 48 hrs by Annexin V-FITC and propidium iodide staining based flow cytometry (reference value: 0.86%); format: functional
[7] = tested on: MCF7; experiment: Induction of apoptosis in human MCF7 cells assessed as increase in p27 protein levels at 1 uM incubated for 48 hrs by Western blot method; format: functional, cell-based
How it was run: (§2)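 MCF-7 cells were treated for 48 h and lysed in ice-cold RIPA buffer with PMSF, aprotinin, leupeptin, pepstatin and NaF. Protein was quantified by Bradford, and 50 µg per lane was run on 12% SDS-PAGE and transferred to PVDF. Membranes were blocked 2 h in TBST with 5% blocking powder, probed with primary antibody overnight and HRP secondary for 1 h at room temperature, then detected by chemiluminescence.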

[8] = tested on: MCF7; experiment: Induction of cell cycle arrest in human MCF7 cells assessed as accumulation at G0/G1 phase at 1 uM incubated for 48 hrs by propidium iodide staining based flow cytometry (reference value: 77.79%); format: functional
How it was run: (§3)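 MCF-7 cells were treated 48 h, harvested, washed in PBS, fixed in ice-cold 70% ethanol and stained with propidium iodide. Phase distribution was measured by flow cytometry and compared with untreated cells.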

[9] = tested on: MCF7; experiment: Induction of cell cycle arrest in human MCF7 cells assessed as accumulation at G0/G1 phase at 0.5 uM incubated for 48 hrs by propidium iodide staining based flow cytometry (reference value: 77.79%); format: functional; how it was run: as §3
[10] = tested on: MCF7; experiment: Induction of apoptosis in human MCF7 cells assessed as increase in p53 protein levels at 1 uM incubated for 48 hrs by Western blot method; format: functional, cell-based; how it was run: as §2
[11] = tested on: MCF7; experiment: Induction of apoptosis in human MCF7 cells assessed as induction of caspase-9 activity at 1 uM incubated for 48 hrs by ELISA method relative to control; format: functional
How it was run: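 MCF-7 cells were treated for 48 h, pelleted, washed in PBS and lysed for 15 min. After centrifugation at 20,000 rpm for 15 min, caspase-9 activity in the supernatant was measured with a kit ELISA and expressed relative to untreated control. Mean ± SD of two experiments run in triplicate.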

[12] = tested on: MCF7; experiment: Induction of apoptosis in human MCF7 cells assessed as increase in p21 protein levels at 1 uM incubated for 48 hrs by Western blot method; format: functional, cell-based; how it was run: as §2
[13] = tested on: MCF7; experiment: Induction of apoptosis in human MCF7 cells assessed as early apoptotic cells levels at 1 uM incubated for 48 hrs by Annexin V-FITC and propidium iodide staining based flow cytometry (reference value: 3.57%); format: functional
[14] = tested on: MCF7; experiment: Reduction in mitochondrial membrane potential in human MCF7 cells at 0.5 and 1 uM incubated for 48 hrs by JC1 dye staining based flow cytometry; format: functional, cell-based
How it was run: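 MCF-7 cells (1 × 10^6 per well) in six-well plates were treated 48 h, trypsinized, washed in PBS and stained with 5 µg/mL JC-1 for 15 min at 37 °C. Cells were rinsed three times, resuspended in prewarmed medium and analysed by flow cytometry in the FL1 and FL2 channels.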

[15] = tested on: MCF7; experiment: Induction of apoptosis in human MCF7 cells assessed as necrotic cells levels at 0.5 uM incubated for 48 hrs by Annexin V-FITC and propidium iodide staining based flow cytometry (reference value: 0.86%); format: functional
[16] = tested on: MCF7; experiment: Induction of apoptosis in human MCF7 cells assessed as viable cells levels at 0.5 uM incubated for 48 hrs by Annexin V-FITC and propidium iodide staining based flow cytometry (reference value: 92.5%); format: functional
[17] = tested on: MCF7; experiment: Induction of apoptosis in human MCF7 cells assessed as early apoptotic cells levels at 0.5 uM incubated for 48 hrs by Annexin V-FITC and propidium iodide staining based flow cytometry (reference value: 3.57%); format: functional
[18] = tested on: MCF7; experiment: Induction of apoptosis in human MCF7 cells assessed as reduction in Bcl2 protein levels at 1 uM incubated for 48 hrs by Western blot method; format: functional, cell-based; how it was run: as §2
[19] = tested on: MCF7; experiment: Induction of cell cycle arrest in human MCF7 cells assessed as accumulation at sub G1 phase at 1 uM incubated for 48 hrs by propidium iodide staining based flow cytometry (reference value: 2.75%); format: functional; how it was run: as §3
[20] = tested on: MCF7; experiment: Induction of cell cycle arrest in human MCF7 cells assessed as accumulation at S phase at 1 uM incubated for 48 hrs by propidium iodide staining based flow cytometry (reference value: 0.99%); format: functional; how it was run: as §3
[21] = tested on: MCF7; experiment: Induction of cell cycle arrest in human MCF7 cells assessed as accumulation at sub G1 phase at 0.5 uM incubated for 48 hrs by propidium iodide staining based flow cytometry (reference value: 2.75%); format: functional; how it was run: as §3
[22] = tested on: MCF7; experiment: Induction of apoptosis in human MCF7 cells assessed as increase in Bax protein levels at 1 uM incubated for 48 hrs by Western blot method; format: functional, cell-based; how it was run: as §2
[23] = tested on: MCF7; experiment: Induction of apoptosis in human MCF7 cells assessed as late apoptotic cells levels at 0.5 uM incubated for 48 hrs by Annexin V-FITC and propidium iodide staining based flow cytometry (reference value: 3.08%); format: functional
[24] = tested on: MCF7; experiment: Induction of ROS generation in human MCF7 cells at 0.5 uM incubated for 48 hrs by DCFDA dye based flow cytometry (reference value: 1.2%); format: functional
[25] = tested on: MCF7; experiment: Induction of cell cycle arrest in human MCF7 cells assessed as accumulation at G2/M phase at 0.5 uM incubated for 48 hrs by propidium iodide staining based flow cytometry (reference value: 11.98%); format: functional; how it was run: as §3
[26] = tested on: MCF7; experiment: Induction of cell cycle arrest in human MCF7 cells assessed as accumulation at G2/M phase at 1 uM incubated for 48 hrs by propidium iodide staining based flow cytometry (reference value: 11.98%); format: functional; how it was run: as §3
[27] = tested on: MCF7; experiment: Induction of cell cycle arrest in human MCF7 cells assessed as accumulation at S phase at 0.5 uM incubated for 48 hrs by propidium iodide staining based flow cytometry (reference value: 0.99%); format: functional; how it was run: as §3
[28] = tested on: MCF7; experiment: Induction of apoptosis in human MCF7 cells assessed as late apoptotic cells levels at 1 uM incubated for 48 hrs by Annexin V-FITC and propidium iodide staining based flow cytometry (reference value: 3.08%); format: functional
[29] = tested on: MCF7; experiment: Induction of apoptosis in human MCF7 cells assessed as viable cells levels at 1 uM incubated for 48 hrs by Annexin V-FITC and propidium iodide staining based flow cytometry (reference value: 92.5%); format: functional

Cc1ccc(C2=C(c3ccccc3)C3(C=CC(=O)C=C3)N(C)C2=O)cc1Cl
GI50 [1]: 10.4 µM
GI50 [2]: 12.1 µM
GI50 [3]: 7.4 µM
GI50 [4]: 21.1 µM

CN1C(=O)C(c2ccoc2)=C(c2ccccc2)C12C=CC(=O)C=C2
GI50 [1]: 62.8 µM
GI50 [2]: 91.2 µM
GI50 [3]: 52.7 µM
GI50 [4]: 126 µM

CC/C(=C(\c1ccccc1)c1ccc(OCCN(C)C)cc1)c1ccccc1 [TAMOXIFEN]
GI50 [2]: 19.3 µM
GI50 [3]: 8 µM
GI50 [4]: 24.4 µM

O=C1C=CC2(C=C1)OC(=O)C(c1ccc([N+](=O)[O-])cc1)=C2c1ccccc1
Activity [5]: 78.5%
Activity [6]: 3.77%
GI50 [1]: 1.5 µM
Activity [7]: Active
Activity [8]: 89.15%
Activity [9]: 84.21%
Activity [10]: Active
fold change (FC) [11]: 2
Activity [12]: Active
Activity [13]: 10.13%
inhibition [14]: Active
Activity [15]: 1.96%
Activity [16]: 85.41%
Activity [17]: 5.87%
GI50 [2]: 1.9 µM
Activity [18]: Active
Activity [19]: 3.69%
Activity [20]: 1.75%
Activity [21]: 4.38%
Activity [22]: Active
Activity [23]: 6.76%
Activity [24]: 30.4%
Activity [25]: 3.35%
Activity [26]: 0.76%
Activity [27]: 0.34%
Activity [28]: 28.87%
GI50 [3]: 1 µM
GI50 [4]: 4 µM
Activity [29]: 57.24%

CN1C(=O)C(c2cccc3ccccc23)=C(c2ccccc2)C12C=CC(=O)C=C2
GI50 [1]: 6.12 µM
GI50 [2]: 6.3 µM
GI50 [3]: 2.4 µM
GI50 [4]: 17.3 µM

CN1C(=O)C(c2cc3ccccc3s2)=C(c2ccccc2)C12C=CC(=O)C=C2
GI50 [1]: 7.2 µM
GI50 [2]: 9 µM
GI50 [3]: 4.2 µM
GI50 [4]: 18.8 µM

COc1ccc(F)cc1C1=C(c2ccccc2)C2(C=CC(=O)C=C2)OC1=O
Activity [5]: 57.4%
Activity [6]: 4.77%
GI50 [1]: 1.4 µM
Activity [7]: Active
Activity [8]: 88.42%
Activity [9]: 81.44%
Activity [10]: Active
fold change (FC) [11]: 2
Activity [12]: Active
Activity [13]: 6.64%
inhibition [14]: Active
Activity [15]: 1.69%
Activity [16]: 86.85%
Activity [17]: 4.22%
GI50 [2]: 0.9 µM
Activity [18]: Active
Activity [19]: 3.25%
Activity [20]: 1.3%
Activity [21]: 2.89%
Activity [22]: Active
Activity [23]: 7.25%
Activity [24]: 16.2%
Activity [25]: 9.63%
Activity [26]: 2.2%
Activity [27]: 1.12%
Activity [28]: 24.21%
GI50 [3]: 1 µM
GI50 [4]: 4.6 µM
Activity [29]: 64.39%

CN1C(=O)C(c2ccc3c(c2)OCO3)=C(c2ccccc2)C12C=CC(=O)C=C2
GI50 [1]: 19.6 µM
GI50 [2]: 16.3 µM
GI50 [3]: 6.7 µM
GI50 [4]: 30.2 µM

CN1C(=O)C(c2ccc(C(F)(F)F)cc2)=C(c2ccccc2)C12C=CC(=O)C=C2
GI50 [1]: 13.7 µM
GI50 [2]: 17.6 µM
GI50 [3]: 8.1 µM
GI50 [4]: 30.3 µM

CN1C(=O)C(c2ccc(CO)cc2)=C(c2ccccc2)C12C=CC(=O)C=C2
GI50 [1]: 7.7 µM
GI50 [2]: 11.5 µM
GI50 [3]: 7.6 µM
GI50 [4]: 13.6 µM

O=C1C=CC2(C=C1)OC(=O)C(c1ccc(C(=O)O)cc1)=C2c1ccccc1
GI50 [1]: 6.3 µM
GI50 [2]: 4.8 µM
GI50 [3]: 3.5 µM
GI50 [4]: 6.3 µM

CN1C(=O)C(c2ccc(C=O)s2)=C(c2ccccc2)C12C=CC(=O)C=C2
GI50 [1]: 13.9 µM
GI50 [2]: 8.2 µM
GI50 [3]: 3.6 µM
GI50 [4]: 16.6 µM

COc1ccc(C2=C(c3ccccc3)C3(C=CC(=O)C=C3)N(C)C2=O)cc1
GI50 [1]: 61.7 µM
GI50 [2]: 55.7 µM
GI50 [3]: 45.4 µM
GI50 [4]: 98 µM
